The sample as a whole holds a higher share of hits than the screen did.
hDAT+cocaine = changed hDAT dopamine uptake under cocaine IC80, either direction, primary screen, cocaine antagonist project, cell-based, LLC-PK1 hDAT, [14C]-dopamine uptake, MLSMR; Sodium-dependent dopamine transporter (Homo sapiens), Q01959; 110,000 compounds, 1.3% hits; AID 449768, 2010; LLC-PK1 hDAT cells, [14C]-dopamine uptake with cocaine IC80; actives deviate in either direction; B-score at 10 µM;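 active = Z score or B-score, a plate-position-corrected score, falls beyond the plate's 99.7% confidence bounds, in either direction; inactive = both scores lie inside the 99.7% bounds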;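 also: scored against the spread of the other compound wells on the same plate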
Target sequence (Q01959 whole entry, looked up): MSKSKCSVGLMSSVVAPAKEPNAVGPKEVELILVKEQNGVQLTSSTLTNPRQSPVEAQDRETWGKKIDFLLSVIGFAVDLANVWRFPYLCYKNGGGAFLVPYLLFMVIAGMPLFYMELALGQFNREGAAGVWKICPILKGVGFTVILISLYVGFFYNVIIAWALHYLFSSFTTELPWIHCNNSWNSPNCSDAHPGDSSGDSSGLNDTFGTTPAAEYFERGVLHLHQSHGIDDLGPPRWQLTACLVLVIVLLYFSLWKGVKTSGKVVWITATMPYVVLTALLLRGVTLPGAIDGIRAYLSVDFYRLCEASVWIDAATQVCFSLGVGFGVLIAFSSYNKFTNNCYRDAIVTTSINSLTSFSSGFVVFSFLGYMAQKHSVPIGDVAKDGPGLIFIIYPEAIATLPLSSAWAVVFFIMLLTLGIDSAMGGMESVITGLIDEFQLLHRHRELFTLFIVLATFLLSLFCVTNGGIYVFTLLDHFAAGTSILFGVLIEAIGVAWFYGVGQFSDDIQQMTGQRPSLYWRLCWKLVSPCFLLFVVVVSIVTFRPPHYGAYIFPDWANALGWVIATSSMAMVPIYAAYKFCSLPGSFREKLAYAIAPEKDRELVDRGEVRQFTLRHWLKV
MMP-13 inhibitor = human MMP13 inhibitors, primary screen, biochemical, FRET peptide cleavage; Collagenase 3 (Homo sapiens), P45452; MMP-13 fTHP FRET cleavage, Mca fluorescence; inhibition, % at 4 µM; 65,000 compounds, 0.07% hits; AID 570, 2006;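 active = inhibition above the mean of compound-free control plate wells plus 3 SD, cut at about 14% in these data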;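 also: 0% = DMSO wells and 100% = wells with reference MMP-13 inhibitor after basal subtraction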
D1 allo mod = D1 CRE-luciferase signal change, two-sided – cell-based, HEK293 D1, dopamine EC30, D1 allosteric modulator project, primary screen | dopamine EC30 potentiation; actives deviate in either direction | D(1A) dopamine receptor (Homo sapiens), P21728 | 58,000 compounds, 5.9% hits | B-score at 10 µM;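 active = luminescence count or its row- and column-corrected plate score outside the 99.7% band of the plate's sample wells, on either side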
AP ELISA ortho = alternative complement pathway inhibitors, primary screen, biochemical, ELISA, human serum, orthogonally pooled compounds. 62,000 compounds, 0.08% hits. LPS-coated ELISA, C3 deposition; tested in compound mixtures. AID 1235, 2008. inhibition, % at 5 µM;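 active = inhibition above 30% in each of the two pooled mixtures holding the compound, so the lower value exceeds 30%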;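 also: 0% = serum in Mg-EGTA without compound and 100% = EDTA serum blank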
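Test system – human serum alternative complement pathway, C3 deposition on LPS-coated wells · Buffer or medium – diluted human serum in Mg2+-EGTA GVB++ · Compound dosing – 5 µM each compound, pools of ten, 50 µM per pool · Schedule – 1 h serum-compound exposure at 37 °C · Measured by – Anti-C3 ELISA, OD 450 nm · Read-out basis – percent inhibition of C3 deposition onto LPS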
Calb biofilm kill = clotrimazole potentiators killing Candida biofilms, primary screen, with clotrimazole, Alamar Blue; inhibition, % at 6 µM; C. albicans biofilm + clotrimazole; AID 834, 2007; 85,000 compounds, 0.14% hits;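 active = inhibition above 20%; inactive = inhibition below 20%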;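 also: preformed 24 hr biofilms exposed to compound for 48 hr; 0% = biofilm without compound and 100% = blank killed by clotrimazole plus chlorhexidine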
D1 PAM confirm = D1 receptor positive allosteric modulators, retest, confirmation, cell-based, HEK293 D1, CRE-luciferase, duplicate. 2,200 compounds, 88% hits. luminescence at 10 µM. dopamine EC30 potentiation; active compounds read high. shares compounds with D1 allo mod;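 active = luminescence in either of two replicates above the same-plate mean plus 3 SD of the low-dose dopamine control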
D1 ag no DA = D1 receptor agonism without dopamine, confirmation, mechanism study for D1 allosteric modulator project, cell-based, HEK293 D1, CRE-luciferase, secondary assay 1; shares compounds with D1 allo mod; luminescence, no dopamine; active compounds read high; AID 646, 2007; 1,900 compounds, 0.8% hits; luminescence at 10 µM; in the data active = luminescence above about 3900
Isoprot counter = isoproterenol response counter-screen activity for D1 modulators. shares compounds with D1 allo mod. HEK293 D1 CRE-luciferase, isoproterenol EC30 counter-screen; active compounds read high. luminescence at 10 µM. 2,200 compounds, 63% hits. AID 647;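 active = luminescence in either replicate above plate mean of wells with a partly effective reference agonist dose plus 3 SD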;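 also: isoproterenol raises cAMP through native beta-adrenoceptor Gs so signal bypasses D1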
* = called active by the depositor; x = no result given.

SMILES	hDAT+cocaine	MMP-13 inhibitor	D1 allo mod	AP ELISA ortho	Calb biofilm kill	D1 PAM confirm	D1 ag no DA	Isoprot counter
Cc1ccc(NC(=O)c2cc([N+](=O)[O-])ccc2NCc2cccnc2)cc1	1.11	x	x	x	x	x	x	x
COc1ccc(NC(=O)C2CC(c3ccc(OC)c(OC)c3)=NO2)cc1OC (stereo unspecified)	-0.223	2.9	7.07*	-2.6	6.3	12656*	1588	3552*
CCCCNC(=O)c1cc(-c2ccc(OC)c(OC)c2)on1	-0.00481	1.0	3.37*	4.7	2.9	9084*	1608	2916
O=c1ccccn1Cc1c(F)cccc1Cl	-0.0332	x	x	x	-1.1	x	x	x
COc1ccc(C2=CC(c3ccc(OC)c(OC)c3)n3nnnc3N2)c(OC)c1 (stereo unspecified)	0.484	-13.6	9.32*	7.3	3.9	15796*	2008	12912*
O=C(C1=C[C@@H](c2ccc(C(F)(F)F)cc2)C[C@@H](OCCCCO)O1)N1CCN(Cc2ccc3c(c2)OCO3)CC1	0.452	x	x	x	x	x	x	x
COc1ccc(-c2cnnn2-c2ccc(N)cc2)cc1OC	-0.00359	0.2	10.7*	x	-0.2	19800*	1764	5000*
O=C(Cc1cccs1)Nc1ccccc1C(=O)O	-0.248	4.6	-1.2	13.6	3.4	x	x	x
N#Cc1nc(-c2cccs2)oc1NCc1ccc(Cl)cc1	0.0323	-312.2	8.31*	2.0	2.3	9676*	1684	3416*
CSc1oc(-c2ccco2)nc1S(=O)(=O)c1ccc(Br)cc1	-0.453	-4.3	3.99*	14.4	10.9	15096*	1696	3024
CN(C)c1oc(-c2ccccc2Cl)nc1C#N	x	-50.9	3.44*	7.0	-1.7	6136*	1600	2636
CCn1c(=NC(=O)c2ccc(S(=O)(=O)N3CCOCC3)cc2)sc2cccc(OC)c21	-0.0733	0.1	0.561	0.5	3.4	x	x	x
Cc1ccc(NC(=O)NNc2cccc(Cl)n2)cc1	-0.15	x	x	x	x	x	x	x
C=C1CCN([C@@H](CC(C)C)C(=O)N2CCOCC2)S(=O)(=O)c2ccccc21	-0.584	x	x	x	x	x	x	x
CCC/C=C(\CCC)C(NC(=O)CCc1ccccc1)c1ccc(C(F)(F)F)cc1 (stereo unspecified)	-1.02	x	x	x	x	x	x	x
O=C1CCCC2=C1C(c1ccc(Cl)cc1)N1C(=O)CCSC1=N2 (stereo unspecified)	0.0909	x	x	x	10.0	x	x	x
CC1CCN(c2nc3c(c(=O)[nH]c(=O)n3C)n2Cc2ccccc2)CC1	0.279	6.6	7.89*	-2.8	5.9	16032*	1452	3620*
CCC(C)n1cnc2c(c1=O)c1nc3ccccc3nc1n2Cc1ccc2c(c1)OCO2 (stereo unspecified)	4.12*	-6.2	9.83*	12.0	4.9	14800*	1636	4852*
CCCc1nc2oc3c(NCc4ccccn4)ncnc3c2c2c1COC(C)(C)C2	x	-29.4	16.2*	0.5	5.7	19424*	x	5392*
N#Cc1c(-c2ccccc2Cl)cc(C2CC2)nc1N	-0.629	-12.6	14.8*	x	-3.3	20296*	1408	4128*
CCOC(=O)N1CCC(N2Cc3cccc(C(=O)NC(C)c4ccc5c(c4)OCCO5)c3C2=O)CC1 (stereo unspecified)	0.224	1.0	2.41*	1.2	13.7	8332*	1632	3336
CC1(C)Cc2c(c(-c3ccccc3Cl)[nH]c(=O)c2C#N)CO1	1.96	-1.0	x	x	7.6	x	x	x
Cc1oc2ccc(OCC(N)=O)cc2c1C(=O)OC(C)C	-0.429	1.8	4.65*	18.4	x	6628*	1556	2732
COC(=O)c1cccc(NC(=O)Cn2cnc3ccccc3c2=O)c1	-0.355	2.9	0.932	12.4	0.8	x	x	x
